Laboratory results: ChEMBL document CHEMBL2203250, “Synthesis and evaluation of 3-¹²³I-iodo-5-[2-(S)-3-pyrrolinylmethoxy]-pyridine (niodene) as a potential nicotinic α4β2 receptor imaging agent” (Bioorg Med Chem Lett, 2012)
Active and inactive are the calls of the source. The calls are words filed in the database; no cut-off is given here.

Tests used:
[1] = molecular target: Neuronal acetylcholine receptor; alpha4/beta2 (Rattus norvegicus, UniProt P09483+P12390); experiment: Displacement of [3H]cytisine from alpha4beta2 nAChR in rat brain homogenate; format: tissue-based
Method in brief: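 Male Sprague–Dawley rat cerebrum was homogenized, washed twice by centrifugation at 40,000g and resuspended. It was incubated with 1 nM 3H-cytisine and competitor (10^-10 to 10^-3 M) in 50 mM Tris, pH 7.0, with 120 mM NaCl, 5 mM KCl, 1 mM MgCl2 and 2.5 mM CaCl2, at 2 °C for 75 min. […] The assay was filtered, and filters were washed in cold buffer and scintillation-counted.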

[2] = molecular target: T1, Neuronal acetylcholine receptor; alpha4/beta2 (Rattus norvegicus) (UniProt P09483+P12390); experiment: Displacement of [18F]nifene from alpha4beta nAChR in Sprague-Dawley rat frontal cortex at 10 nM after 60 mins by autoradiographic analysis; format: tissue-based
Method in brief: (§1)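 Rat brain slices were preincubated 10 min in Tris HCl buffer with salts, pH 7.4. […] Slices got two 1-min ice-cold Tris HCl washes and a cold water rinse, then overnight phosphor-screen exposure. Regional binding was read as DLU/mm² and expressed relative to cerebellum.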

[3] = molecular target: T1, Neuronal acetylcholine receptor; alpha4/beta2 (Rattus norvegicus); experiment: Binding affinity to alpha4beta2 nAChR in Sprague-Dawley rat cerebellum at 0.1 Ci/umol after 60 mins by autoradiographic analysis; format: protein-complex assay; details: tested as the 123I-labelled form
Method in brief: (§2)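 Frozen rat brain sections were thawed for about 15 min at ambient temperature. They were preincubated 10 min in 120 mM Tris HCl with 5 mM NaCl, 5 mM KCl, 2.5 mM CaCl2 and 1 mM MgCl2, pH 7.4, then incubated with 5 nM 123I-niodene at 37 °C for 60 min. […] Sections were washed in ice-cold buffer and exposed to phosphor screens for at least 16 h. Regional binding was read as DLU/mm²; n ≥5 sections, mean and SD.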

[4] = molecular target: T1, Neuronal acetylcholine receptor; alpha4/beta2 (Rattus norvegicus); experiment: Displacement of [18F]nifene from alpha4beta nAChR in Sprague-Dawley rat striatum at 10 nM after 60 mins by autoradiographic analysis; format: protein-complex assay; method in brief: as §1
[5] = molecular target: T1, Neuronal acetylcholine receptor; alpha4/beta2 (Rattus norvegicus); experiment: Ratio of nifene Ki to compound Ki for rat alpha4beta2 nAChR; format: protein-complex assay
[6] = molecular target: T1, Neuronal acetylcholine receptor; alpha4/beta2 (Rattus norvegicus); experiment: Displacement of [18F]nifene from alpha4beta nAChR in Sprague-Dawley rat thalamus at 10 nM after 60 mins by autoradiographic analysis; format: protein-complex assay; method in brief: as §1
[7] = molecular target: T1, Neuronal acetylcholine receptor; alpha4/beta2 (Rattus norvegicus); experiment: Binding affinity to alpha4beta2 nAChR in Sprague-Dawley rat cortex at 0.1 Ci/umol after 60 mins by autoradiographic analysis; details: tested as the 123I-labelled form; method in brief: as §2
[8] = molecular target: T1, Neuronal acetylcholine receptor; alpha4/beta2 (Rattus norvegicus); experiment: Binding affinity to alpha4beta2 nAChR in Sprague-Dawley rat thalamus at 0.1 Ci/umol after 60 mins by autoradiographic analysis; format: protein-complex assay; details: tested as the 123I-labelled form; method in brief: as §2
[9] = molecular target: T1, Neuronal acetylcholine receptor; alpha4/beta2 (Rattus norvegicus); experiment: Displacement of [18F]nifene from alpha4beta nAChR in Sprague-Dawley rat subiculum at 10 nM after 60 mins by autoradiographic analysis; format: protein-complex assay; method in brief: as §1
[10] = molecular target: T1, Neuronal acetylcholine receptor; alpha4/beta2 (Rattus norvegicus); experiment: Displacement of [18F]nifene from alpha4beta nAChR in Sprague-Dawley rat thalamus at 1 uM after 60 mins by autoradiographic analysis; format: protein-complex assay; method in brief: as §1
Nucleic Acid [11] = experiment: Ratio of drug uptake in cortex to cerebellum in Sprague-Dawley rat brain at 0.1 Ci/umol after 60 mins by autoradiographic analysis; format: ADME, tissue-based; details: in vivo, 1 h
Nucleic Acid [12] = experiment: Ratio of drug uptake in thalamus to cerebellum in Sprague-Dawley rat brain at 0.1 Ci/umol after 60 mins by autoradiographic analysis; format: ADME, tissue-based; details: in vivo, 1 h
Nucleic Acid [13] = experiment: Ratio of drug uptake in thalamus to cerebellum in Sprague-Dawley rat brain at 2 uCi/umol after 60 mins by autoradiographic analysis; format: ADME, tissue-based; details: in vivo, 1 h

Chain of Neuronal acetylcholine receptor; alpha4/beta2 (P09483 whole entry): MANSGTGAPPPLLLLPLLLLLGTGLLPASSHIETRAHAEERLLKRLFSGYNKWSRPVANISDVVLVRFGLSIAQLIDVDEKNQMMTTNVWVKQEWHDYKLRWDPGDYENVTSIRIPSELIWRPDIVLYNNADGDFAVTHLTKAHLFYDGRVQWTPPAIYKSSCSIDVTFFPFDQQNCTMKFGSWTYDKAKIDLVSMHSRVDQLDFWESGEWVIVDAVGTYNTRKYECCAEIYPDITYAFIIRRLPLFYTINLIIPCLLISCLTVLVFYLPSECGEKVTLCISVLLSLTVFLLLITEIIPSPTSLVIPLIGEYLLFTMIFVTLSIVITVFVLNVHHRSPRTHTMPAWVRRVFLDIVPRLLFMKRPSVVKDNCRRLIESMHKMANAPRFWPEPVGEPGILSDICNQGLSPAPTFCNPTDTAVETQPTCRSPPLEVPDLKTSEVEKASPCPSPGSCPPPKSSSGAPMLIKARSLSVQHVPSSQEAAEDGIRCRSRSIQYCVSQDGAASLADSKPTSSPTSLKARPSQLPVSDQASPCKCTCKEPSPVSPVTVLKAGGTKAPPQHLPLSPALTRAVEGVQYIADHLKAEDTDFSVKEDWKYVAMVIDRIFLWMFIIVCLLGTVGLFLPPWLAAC
Chain of Neuronal acetylcholine receptor; alpha4/beta2 (P12390 whole entry): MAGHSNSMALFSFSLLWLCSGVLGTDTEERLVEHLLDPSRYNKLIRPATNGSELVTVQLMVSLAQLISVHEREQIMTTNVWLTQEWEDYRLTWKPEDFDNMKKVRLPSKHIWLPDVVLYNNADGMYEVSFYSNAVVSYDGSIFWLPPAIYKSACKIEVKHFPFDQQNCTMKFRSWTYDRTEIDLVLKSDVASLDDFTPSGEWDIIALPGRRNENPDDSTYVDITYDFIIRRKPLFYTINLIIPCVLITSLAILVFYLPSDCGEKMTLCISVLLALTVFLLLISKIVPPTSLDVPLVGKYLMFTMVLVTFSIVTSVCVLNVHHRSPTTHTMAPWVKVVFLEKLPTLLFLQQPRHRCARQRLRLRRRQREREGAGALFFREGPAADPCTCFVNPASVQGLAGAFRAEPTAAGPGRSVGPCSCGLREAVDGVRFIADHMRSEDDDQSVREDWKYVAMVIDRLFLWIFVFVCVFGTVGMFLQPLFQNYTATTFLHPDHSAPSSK

Fc1ncccc1OC[C@@H]1C=CCN1
Ki [1]: 0.5 nM

Ic1cncc(OC[C@@H]2C=CCN2)c1
Activity [2]: Active | Activity [3]: inactive | Activity [4]: Active | Ratio Ki [5]: 2 | Activity [6]: > 65% | Activity [7]: Active | Activity [8]: Active | Activity [9]: Active | Activity [10]: > 80%

[123I]c1cncc(OC[C@@H]2C=CCN2)c1
Ratio (Nucleic Acid [11]): 1.6 | Ratio (Nucleic Acid [12]): 4

[18F]c1ncccc1OC[C@@H]1C=CCN1
Ratio (Nucleic Acid [13]): 7.3

CN1CCC[C@H]1c1cccnc1
Activity [2]: Active | Activity [4]: Active | Activity [6]: 24% | Activity [9]: Active
